Active and inactive are the calls of the source. No cut-off for these calls is given here.
Assays:
Calu-6 = assay: Synergistic antiproliferative activity against human Calu-6 cells assessed as combination index at ED50 measured after 72 hrs in presence of erlotinib by celltiter-glo assay; assay type: functional
Outline: (§1)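 Cells grown in RPMI 1640 with 10% heat-inactivated FBS at 37°C, 5% CO₂. Seeded at 2 to 3 × 10³ per well; drugs added 24 h later. […] Viability read as cellular ATP by CellTiter-Glo. CI calculated by Chou–Talalay from median-effect plots at ED50, ED75 and ED90.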

A2780 [1] = assay: Synergistic antiproliferative activity against human A2780 cells assessed as combination index at ED75 measured after 72 hrs in presence of gemcitabine by celltiter-glo assay; assay type: functional
Outline: (§2)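 Cells were seeded at 2–3 × 10³ per well in RPMI 1640 with 10% FBS. At 24 h, MK-2206 and the partner drug were added simultaneously at constant concentration ratios spanning each agent's IC₅₀, for 72 h. Growth was read as cellular ATP by CellTiter-Glo. CI was taken from median-effect plots of each agent alone and in combination (Chou–Talalay), at ED₅₀, ED₇₅ and ED₉₀.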

SK-OV-3 = assay: Synergistic antiproliferative activity against human SK-OV-3 cells assessed as combination index at ED50 measured after 96 hrs in presence of lapatinib by celltiter-glo assay; assay type: functional
NCI-N87 = assay: Synergistic antiproliferative activity against lapatinib pretreated human NCI-N87 cells assessed as combination index at ED90 measured after 72 hrs by celltiter-glo assay; assay type: functional
[2] = Toxicity in human NCI-H460 cells xenografted CD1 nude mouse assessed as body weight loss at 120 mg/kg, po administered 3 times per week for 2 weeks measured on day 14 to 16 in presence of carboplatin; assay type: organism-based; conditions: in vivo, 336 h, time 14-16 day
Outline: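 NCI-H460 cells in 50% Matrigel/PBS injected s.c. into flank of CD1-nude mice; randomized at mean tumour 0.2 cm³ (n = 5). MK-2206 in 30% Captisol, 120 mg/kg p.o. days 0, 2, 4, 7, 9, 11. Carboplatin 50 mg/kg i.v. in saline days 0 and 7 (from day 12 after implant), or gemcitabine 100 mg/kg i.v. in saline days 0 and 7 (from day 8). Body weight monitored.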

A-431 = assay: Antiproliferative activity against human A-431 cells assessed as reduction in cell proliferation measured after 72 hrs by celltiter-glo assay; assay type: functional, cell-based; conditions: A-431, 72 h
Outline: (§3)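 Cells in RPMI 1640 with 10% heat-inactivated FBS at 37°C and 5% CO₂ were seeded at 2 to 3 × 10³ per well. […] Growth was read as cellular ATP by CellTiter-Glo.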

NCI-H23 [3] = assay: Synergistic antiproliferative activity against human NCI-H23 cells assessed as combination index at ED90 measured after 72 hrs in presence of erlotinib by celltiter-glo assay; assay type: functional
A2780 [4] = assay: Synergistic antiproliferative activity against human A2780 cells assessed as combination index at ED75 measured after 72 hrs in presence of doxorubicin by celltiter-glo assay; assay type: functional; outline: as §2
SK-BR-3 [5] = assay: Antiproliferative activity against human SK-BR-3 cells assessed as reduction in cell proliferation measured after 72 hrs by celltiter-glo assay; assay type: functional, cell-based; conditions: SK-BR-3, 72 h; outline: as §3
MDA-MB-468 [6] = assay: Synergistic antiproliferative activity against human MDA-MB-468 cells assessed as combination index at ED50 treated 24 hrs prior to lapatinib and measured after 72 hrs by celltiter-glo assay; assay type: functional; conditions: time 96 hrs
NCI-H460 [7] = assay: Induction of apoptosis in human NCI-H460 cells assessed as fold induction of capsase-3/7 activity measured after 24 to 48 hrs in presence of carboplatin by caspase-glo 3/7 assay; assay type: functional; conditions: time 24-48 hrs
[8] = molecular target: RAC-alpha serine/threonine-protein kinase (Homo sapiens) (UniProt P31749); assay: Inhibition of AKT in human HCC827 cells assessed as reduction in PRAS40 phosphorylation at T246 residue at 5 umol/L measured after 5 hrs in presence of erlotinib by Western blot analysis; assay type: cell-based; conditions: dose 5.0 µmol/L
Chain of RAC-alpha serine/threonine-protein kinase (Homo sapiens) (P31749 whole entry): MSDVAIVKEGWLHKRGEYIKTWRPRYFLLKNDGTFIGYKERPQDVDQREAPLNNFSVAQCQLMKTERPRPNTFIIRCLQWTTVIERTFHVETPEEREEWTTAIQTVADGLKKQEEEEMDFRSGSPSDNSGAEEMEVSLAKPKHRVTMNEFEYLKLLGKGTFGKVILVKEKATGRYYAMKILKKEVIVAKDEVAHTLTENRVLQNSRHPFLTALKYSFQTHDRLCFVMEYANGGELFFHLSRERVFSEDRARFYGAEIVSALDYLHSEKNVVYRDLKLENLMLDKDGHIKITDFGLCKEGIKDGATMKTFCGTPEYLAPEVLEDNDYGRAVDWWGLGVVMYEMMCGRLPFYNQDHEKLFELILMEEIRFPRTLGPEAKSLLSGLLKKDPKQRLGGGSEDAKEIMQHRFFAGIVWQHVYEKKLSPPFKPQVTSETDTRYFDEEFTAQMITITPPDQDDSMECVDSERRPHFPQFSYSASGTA

HCC827 = assay: Synergistic antiproliferative activity against human HCC827 cells assessed as combination index at ED90 measured after 72 hrs in presence of erlotinib by celltiter-glo assay; assay type: functional; outline: as §1
SK-BR-3 [9] = assay: Synergistic antiproliferative activity against human SK-BR-3 cells assessed as combination index at ED90 measured after 96 hrs in presence of lapatinib by celltiter-glo assay; assay type: functional
[10] = Toxicity in human NCI-H460 cells xenografted CD1 nude mouse assessed as body weight loss at 120 mg/kg, po administered 3 times per week for 2 weeks in presence of carboplatin measured during compound dosing relative to control; assay type: organism-based; conditions: in vivo, 336 h
Outline: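 Female CD1-nude mice with s.c. NCI-H460 tumours (50% Matrigel/50% PBS), randomized at mean 0.2 cm³, n=5/group, dosing from 12 d post-implant. Body weight monitored against vehicle-only controls.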

NCI-H460 [11] = assay: Synergistic antiproliferative activity against human NCI-H460 cells assessed as combination index at ED75 measured after 72 hrs in presence of gemcitabine by celltiter-glo assay; assay type: functional
NCI-H661 = assay: Synergistic antiproliferative activity against human NCI-H661 cells assessed as combination index at ED25 to ED90 measured after 72 hrs in presence of gemcitabine by celltiter-glo assay; assay type: functional
NCI-H23 [12] = assay: Antiproliferative activity against human NCI-H23 cells assessed as reduction in cell proliferation measured after 72 hrs by celltiter-glo assay; assay type: functional, cell-based; conditions: NCI-H23, 72 h; outline: as §3
NCI-H460 [13] = assay: Synergistic antiproliferative activity against human NCI-H460 cells assessed as combination index at ED50 measured after 72 hrs in presence of doxorubicin by celltiter-glo assay; assay type: functional
A2780 [14] = assay: Induction of apoptosis in carboplatin pretreated human A2780 cells assessed as increase in caspase-3/7 activity measured after 24 hrs by caspase-glo 3/7 assay; assay type: functional, cell-based; conditions: dose 0.0625-1 µM
NCI-H460 [15] = assay: Synergistic antiproliferative activity against human NCI-H460 cells assessed as combination index at ED50 measured after 72 hrs in presence of 5-FU by celltiter-glo assay; assay type: functional
[16] = Toxicity in human NCI-H460 cells xenografted CD1 nude mouse assessed as body weight loss at 120 mg/kg, po administered 3 times per week for 2 weeks in presence of gemcitabine measured during compound dosing relative to control; assay type: organism-based; conditions: in vivo, 336 h
Outline: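 CD1-nude mice with s.c. NCI-H460 xenografts, randomized at mean 0.2 cm³, n=5/group, dosing from day 8 post-implant. Body weight compared with vehicle-only controls.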

A2780 [17] = assay: Induction of apoptosis in human A2780 cells assessed as increase in caspase-3/7 activity at 0.0625 to 1 uM incubated for 24 hrs prior to addition of carboplatin and measured after 24 hrs by caspase-glo 3/7 assay; assay type: functional, cell-based; conditions: dose 0.0625-1 µM
A2780 [18] = assay: Synergistic antiproliferative activity against human A2780 cells assessed as combination index at ED75 measured after 72 hrs in presence of carboplatin by celltiter-glo assay; assay type: functional; outline: as §2
NCI-H460 [19] = assay: Synergistic antiproliferative activity against human NCI-H460 cells assessed as combination index at ED75 measured after 72 hrs in presence of carboplatin by celltiter-glo assay; assay type: functional
MDA-MB-468 [20] = assay: Synergistic antiproliferative activity against lapatinib pretreated human MDA-MB-468 cells assessed as combination index at ED90 measured after 72 hrs by celltiter-glo assay; assay type: functional

Cl.NC1(c2ccc(-c3nc4ccn5c(=O)[nH]nc5c4cc3-c3ccccc3)cc2)CCC1
CI50 (Calu-6): 0.49
CI75 (A2780 [1]): 0.43
CI50 (SK-OV-3): 0.18
CI90 (NCI-N87): 0.18
Activity [2]: Non-Toxic
IC50 (A-431): 5.5 µM
CI90 (NCI-H23 [3]): 0.68
CI75 (A2780 [4]): 0.43
IC50 (SK-BR-3 [5]): 0.1 µM
CI50 (MDA-MB-468 [6]): 0.18
fold change (FC) (NCI-H460 [7]): 1.4
inhibition [8]: Active
CI90 (HCC827): 0.12
CI90 (SK-BR-3 [9]): 0.18
Activity [10]: 7%
CI75 (NCI-H460 [11]): 0.39
CI (NCI-H661): 0.53
IC50 (NCI-H23 [12]): 14.1 µM
CI50 (NCI-H460 [13]): 0.27
Activity (A2780 [14]): Dose-Dependent Effect
CI50 (NCI-H460 [15]): 0.66
Activity [16]: 7%
Activity (A2780 [17]): inactive
CI75 (A2780 [18]): 0.43
CI75 (NCI-H460 [19]): 0.3
CI90 (MDA-MB-468 [20]): 0.18

Source: ChEMBL document CHEMBL5705892, “MK-2206, an allosteric Akt inhibitor, enhances antitumor efficacy by standard chemotherapeutic agents or molecular targeted drugs in vitro and in vivo” (Mol Cancer Ther, 2010)
